WT yeast gro inh = growth inhibition of WT yeast, mitochondrial fusion screen; mitochondrial fusion phenotypic screen, WT strain; inhibition, % at 10 µM; 190,000 tested, 2.1% active; AID 1362; in the data active means inhibition above about 58%; tested in S. cerevisiae
Cl transport mod = modulates chloride dependent transport by human KCC2; KCC2 cells, thallium flux FluoZin-2 fluorescence; Q9H2X9; B-score of Tl+ flux slope (higher = more flux/activation; lower = inhibition) at 10 µM; 190,000 tested, 2.2% active;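 active means thallium flux slope and its plate-corrected score both differing from the plate sample mean at a set confidence after two filtering rounds, in either direction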;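 further: slope of fluorescence scaled to starting intensity during 10 to 20 s after thallium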
Diaphorase inh = diaphorase inhibition or chemical oxidation counter-screen | 190,000 tested, 0.69% active | inhibition, % at 20 µM | AID 1217 | diaphorase resazurin-to-resorufin fluorescence, NADH, 16 min; bacterial (C. kluyveri) enzyme, not human;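 active means primary screen inhibition at 20 µM above a set limit, cut at about 50% in these data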
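Assay system: diaphorase enzyme from Clostridium kluyveri; Input: enzyme working solution with 0.14 U/mL diaphorase; Timing: 16 min at room temperature; Technique: resorufin fluorescence, excitation 544 nm, emission 590 nm; Benchmarks: positive control minus NADH, DMSO neutral control.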
Lmaj promast = Leishmania major promastigote growth inhibition; Leishmania major promastigotes, resazurin fluorescence viability; inhibition, % at 10 µM; 200,000 tested, 9% active; in the data active means inhibition above about 50%;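 further: promastigotes grown with compound for 44 hours at 28 °C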
ROMK primary = human ROMK K+ channel modulation, primary screen; Tet-inducible ROMK, thallium flux fluorescence; actives lie on both sides; B-score at 10 µM; 130,000 tested, 2% active;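 active means signal ratio slope over the read window, or its plate-corrected B-score, at least 3 SD from the plate mean, either direction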;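 further: B-score of the F/F0 ratio slope over 7 to 12 s after thallium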
Target sequence (P48048 whole entry, looked up): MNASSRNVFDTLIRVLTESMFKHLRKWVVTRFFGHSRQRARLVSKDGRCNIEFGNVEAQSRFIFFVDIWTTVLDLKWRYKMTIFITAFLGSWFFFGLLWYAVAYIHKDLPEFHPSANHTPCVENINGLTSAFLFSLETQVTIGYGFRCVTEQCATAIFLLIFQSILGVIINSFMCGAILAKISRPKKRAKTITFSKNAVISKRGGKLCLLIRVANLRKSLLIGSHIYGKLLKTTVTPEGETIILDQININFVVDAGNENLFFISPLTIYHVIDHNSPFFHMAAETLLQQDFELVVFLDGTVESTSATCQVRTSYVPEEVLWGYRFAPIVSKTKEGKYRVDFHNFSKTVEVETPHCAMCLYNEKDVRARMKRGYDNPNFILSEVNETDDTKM
Diaph act CS = counter-screen for diaphorase-based assays: diaphorase activators and chemical reducers; Diaphorase/resazurin coupled assay, resorufin fluorescence, 16 min; active compounds read high; 1 = vehicle wells, 0 = NADH-free wells; activation factor at 20 µM; 190,000 tested, 0.005% active;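 active means diaphorase activity raised at least twofold by the compound at 20 µM; inactive means activation factor below 2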
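test system = bacterial diaphorase enzyme (C. kluyveri) | quantity = enzyme 0.07 U/mL final | reagent = NADH substrate 0.114 mM plus resazurin dye 0.1 mM, final | incubation = 16 min enzyme reaction, ambient temperature | buffer or medium = HEPES pH 7.4 buffer with MgCl2 and Tween 20 | signal = fluorescence of resorufin, 544 nm excitation, 590 nm emission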
A number is an active result; . = inactive; / = no result shown. A selection: hits, their analogues and other compounds. The true share with any hit is near 12%.

SMILES | WT yeast gro inh | Cl transport mod | Diaphorase inh | Lmaj promast | ROMK primary | Diaph act CS
O=C(N/N=C/c1ccccc1[N+](=O)[O-])C(=O)N1CCCC1 | . | . | . | . | . | .
O=C(Cc1ccccc1)NC(=S)Nc1cccc(C(F)(F)F)c1 | . | 5.98 | . | . | / | .
O=S1(=O)CCN(Cc2ccc(Cl)c(C(F)(F)F)c2)CC1 | . | . | . | . | . | .
CC(C)Cn1c(=O)c(C(=O)Nc2ccccc2S(N)(=O)=O)c(O)c2ccccc21 | 73 | . | . | . | . | .
COC(=O)c1ccc2c(c1O)C(=O)c1ccccc1C2=O | 65.7 | . | . | 84.0 | . | .
Cc1nc([N+](=O)[O-])c(C(=O)OCc2ccccc2Br)n1C | . | . | . | . | . | .
CC(C)C(NC(=O)c1ccc(F)cc1)C(=O)OCC(=O)N1CC(=O)Nc2ccccc21 (stereo not drawn) | . | . | . | 68 | . | .
COc1cc(/C=C2\CC/C(=C\c3cc(OC)c(O)c(OC)c3)C2=O)cc(OC)c1O | . | . | 71 | 58 | . | .
CCNC(=S)N/N=C(\C)c1ccc(Cl)s1 | . | 19 | . | . | / | .
COc1ccc(-c2cc3nc(-c4ccccc4)cc(N4CCCC(O)C4)n3n2)cc1 (stereo not drawn) | 68 | . | . | . | . | .
O=C(/C(=C/O)N=Nc1ccccc1)c1ccc(Cl)cc1 | 68 | . | . | . | . | .
Cn1c(SCC(=O)NNC(=O)Cc2ccccc2)nnc1-c1ccccc1 | . | . | . | . | . | .
O=C(O)/C=C/c1cccc(OCc2ccccc2)c1 | . | . | . | . | . | .
CCN(CC)c1ccc(N=Cc2ccc([N+](=O)[O-])o2)cc1 | . | . | . | 91.2 | . | .
COc1ccc(C2=NN(C(=O)CSc3ncccn3)C(c3ccc(C)cc3)C2)cc1 (stereo not drawn) | . | . | . | . | / | .
Cn1c2ccccc2c(=O)c2c(=O)n(C3CCCCCC3)c(C3CCCCC3)nc21 | . | . | . | 74 | / | .
Cc1ccc(-n2c3nc(=O)[nH]c(=O)c-3cc3c(C)nn(-c4ccccc4)c32)c(C)c1 | . | . | . | . | / | .
CN(/C(=N\S(=O)(=O)c1ccccc1)c1ccccc1)c1ccc(O)cc1 | . | . | . | . | . | .
CCNC(=O)Nc1nc2ccccc2s1 | . | . | . | . | . | .
COc1ccc(N(C(C)C(=O)Nc2cccnc2)S(C)(=O)=O)cc1 (stereo not drawn) | . | . | . | . | . | .
O=C(N/N=C1/C(=O)c2cccc3cccc1c23)c1ccc(Cl)cc1 | . | 4.8 | 68 | 57 | . | .
CCOC(=O)C1CCN(Cc2cnc(Oc3ccc(C(C)(C)C)cc3)s2)CC1 | . | / | . | 91 | / | .
FC(F)(F)c1cccc(NC(=S)Nc2ccc(Cl)cc2Cl)c1 | . | 4.48 | . | . | / | .
Clc1nc(CN2CCOCC2)nc2sc3c(c12)CCC3 | . | . | . | . | . | .
CC1=C(C(=O)OCc2ccccc2)C(/C=C/c2ccccc2)NC(=S)N1 (stereo not drawn) | 68.8 | . | . | . | / | .
SMILES | WT yeast gro inh | Cl transport mod | Diaphorase inh | Lmaj promast | ROMK primary | Diaph act CS
N=c1c(C(=O)NCc2ccc(F)cc2)cc2c(=O)n3ccccc3nc2n1Cc1ccco1 | . | . | 51 | . | / | .
CNc1nc(C)nc(-n2nc(C)cc2C)n1 | . | . | . | . | / | .
Cc1cc(Cl)ccc1OCC(=O)NCCCN1CCOCC1 | . | / | . | 92 | . | .
CCNC(=S)N1CCCC(C(N)=O)C1 (stereo not drawn) | . | . | . | . | . | .
Cc1onc(-c2c(Cl)cccc2Cl)c1C(=O)NCCCN1CCOCC1 | . | . | . | 87.7 | . | .
CC(NCc1ccc(OCc2ccc(Cl)cc2)cc1)C(O)c1ccccc1 (stereo not drawn) | . | . | . | 100.4 | . | .
C[C@@H]1NC(=O)c2cc([N+](=O)[O-])cc(I)c2NCCCC[C@@H](C(N)=O)NC(=O)[C@H](CCC(=O)O)NC1=O | . | . | . | . | . | .
COC(=O)c1ccc(=O)n(-c2ccc(OC)cc2)c1 | . | 8.2 | . | . | . | .
O=C(Cn1c(=O)[nH]c2ccsc2c1=O)NC1CCCCCC1 | . | -4.7 | . | . | . | .

Screening data deposited in PubChem BioAssay by several laboratories.
